This is a sample that favours compounds with a hit; in the whole collection about 1.9% have one here.
Rin1-Abl PPI inh: human Rin1-Abl interaction inhibition. inhibition, % at 7.35 µM. TR-FRET Rin1/Abl binding, biochemical. AID 588664. 360,000 tested, 0.4% active; in the data active = inhibition above about 5%, passing the limit was not always enough
Target sequence (P00519 whole entry, looked up): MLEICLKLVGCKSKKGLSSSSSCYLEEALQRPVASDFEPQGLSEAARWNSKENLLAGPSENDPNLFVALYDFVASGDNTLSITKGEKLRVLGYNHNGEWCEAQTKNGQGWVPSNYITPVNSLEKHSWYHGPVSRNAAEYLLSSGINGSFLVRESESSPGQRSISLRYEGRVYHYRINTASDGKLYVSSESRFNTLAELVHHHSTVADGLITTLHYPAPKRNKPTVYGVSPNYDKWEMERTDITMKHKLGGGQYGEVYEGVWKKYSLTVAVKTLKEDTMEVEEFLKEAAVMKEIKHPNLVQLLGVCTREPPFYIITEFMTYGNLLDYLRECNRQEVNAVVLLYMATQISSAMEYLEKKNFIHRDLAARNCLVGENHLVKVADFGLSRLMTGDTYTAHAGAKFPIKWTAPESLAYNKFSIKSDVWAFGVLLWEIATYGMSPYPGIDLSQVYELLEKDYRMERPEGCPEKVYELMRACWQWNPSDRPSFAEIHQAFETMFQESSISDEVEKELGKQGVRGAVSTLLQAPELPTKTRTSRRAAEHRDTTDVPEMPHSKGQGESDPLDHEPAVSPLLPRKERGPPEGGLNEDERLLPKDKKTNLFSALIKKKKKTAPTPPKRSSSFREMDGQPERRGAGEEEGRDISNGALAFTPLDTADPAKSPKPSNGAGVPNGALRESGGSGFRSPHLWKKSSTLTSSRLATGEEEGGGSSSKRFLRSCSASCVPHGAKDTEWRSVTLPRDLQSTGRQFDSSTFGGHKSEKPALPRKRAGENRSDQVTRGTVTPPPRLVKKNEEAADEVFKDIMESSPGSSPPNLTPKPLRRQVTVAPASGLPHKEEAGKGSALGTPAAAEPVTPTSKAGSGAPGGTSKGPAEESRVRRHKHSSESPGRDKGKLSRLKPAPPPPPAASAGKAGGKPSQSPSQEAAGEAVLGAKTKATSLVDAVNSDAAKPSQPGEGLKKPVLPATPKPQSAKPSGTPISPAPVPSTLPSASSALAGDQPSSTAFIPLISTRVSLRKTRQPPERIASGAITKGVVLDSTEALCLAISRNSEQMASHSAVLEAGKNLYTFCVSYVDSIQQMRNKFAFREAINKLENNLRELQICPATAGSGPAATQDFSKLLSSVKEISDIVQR
Target sequence (Q13671 whole entry, looked up): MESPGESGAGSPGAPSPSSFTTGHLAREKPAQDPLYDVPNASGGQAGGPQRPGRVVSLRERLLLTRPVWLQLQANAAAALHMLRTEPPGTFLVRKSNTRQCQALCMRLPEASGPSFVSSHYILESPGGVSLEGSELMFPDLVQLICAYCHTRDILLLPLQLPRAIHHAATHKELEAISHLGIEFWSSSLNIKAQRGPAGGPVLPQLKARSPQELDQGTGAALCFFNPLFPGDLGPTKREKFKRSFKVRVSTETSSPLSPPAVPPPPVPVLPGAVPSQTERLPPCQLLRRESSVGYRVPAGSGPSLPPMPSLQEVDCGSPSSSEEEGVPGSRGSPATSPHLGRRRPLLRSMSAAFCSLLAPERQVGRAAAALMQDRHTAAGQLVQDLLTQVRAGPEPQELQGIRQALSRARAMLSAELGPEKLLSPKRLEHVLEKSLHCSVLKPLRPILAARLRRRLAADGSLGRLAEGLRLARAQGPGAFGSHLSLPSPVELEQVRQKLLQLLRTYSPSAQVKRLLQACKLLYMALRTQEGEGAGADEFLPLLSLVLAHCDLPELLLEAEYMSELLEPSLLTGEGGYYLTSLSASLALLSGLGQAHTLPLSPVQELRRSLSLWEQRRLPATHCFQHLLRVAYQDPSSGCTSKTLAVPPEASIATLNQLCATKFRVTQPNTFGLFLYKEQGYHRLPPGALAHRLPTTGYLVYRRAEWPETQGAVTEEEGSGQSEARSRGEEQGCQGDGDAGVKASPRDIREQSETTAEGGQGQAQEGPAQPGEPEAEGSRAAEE
UHRF1 MBD2 ctr: UHRF1 methyl-DNA binding inhibition | Q96T88 | UHRF1 binding to methylated oligo, TR-FRET | inhibition, % at 4.4 µM | 370,000 tested, 0.75% active | AID 687016; in the data active = inhibition above about 21%;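 note: UHRF1 SRA domain binding a hemimethylated CpG hairpin DNA probe; 0% = median of test compound wells and 100% = reference inhibitor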
LEDGF integ inh: blocks HIV-1 LEDGF/p75-dependent DNA integration | TR-FRET IN-LEDGF/p75 DNA integration, Eu/Cy5 | inhibition, % at 3.7 µM | 370,000 tested, 0.64% active | AID 743269;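 active = inhibition above the screen-wide mean plus 3 SD, cut at about 13% in these data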;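 note: signal is the Cy5 over europium emission ratio at 671 and 618 nm; 0% = plate median of compound wells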
TDP2 absorb: blocks human TDP2 phosphodiesterase activity. recombinant TDP2, T5PNP hydrolysis, p-nitrophenol absorbance 415 nm. 370,000 tested, 0.34% active. inhibition, % at 12.8 µM;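 active = inhibition above the mean of all tested compounds plus 3 SD, set per campaign, cut at about 25% in these data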;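 note: 0% = DMSO with enzyme and 100% = buffer with substrate but no TDP2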
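Assay system: recombinant human TDP2 / Reagent: T5PNP substrate at 5 mM, a TopII-DNA adduct mimic / Measured by: epi absorbance from released p-nitrophenol / Evaluation: % inhibition relative to enzyme-containing and enzyme-free wells / Control set: enzyme-free and DMSO wells / Replicates: each compound tested once, singlicate / Schedule: enzyme reaction with compound for 2 h at 37 °C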
MBD2 DNA inh: MBD2-methylated oligo binding inhibition; Q9UBB5; TR-FRET, MBD2 binding to methylated oligonucleotide; inhibition, % at 4.4 µM; 370,000 tested, 0.31% active; AID 686964; in the data active = inhibition above about 13%
The depositor's hits bear a star; x = not tested or not shown.

SMILES | Rin1-Abl PPI inh | UHRF1 MBD2 ctr | LEDGF integ inh | TDP2 absorb | MBD2 DNA inh
CN(CCc1ccccc1)C(=O)c1ccc(NC(=O)Cc2ccc(NC(=O)C3CCCN(C(=O)CCc4ccccc4)C3)cc2)cc1 (configuration not stated) | 2 | 37* | -2 | 0 | -6
CC(=O)N1CCc2cc(S(=O)(=O)NCCC(=O)Nc3cccc(C)c3)ccc21 | 2 | 22* | -1 | 3 | 6
CC(C)COC(=O)c1ccccc1OC(=O)c1ccncc1 | 1 | 25* | 5 | 1 | 10
CSc1nc2sc3c(c2c(=O)[nH]1)CCCC3 | -5 | 0 | 3 | 4 | -6
Cc1ccc(Cc2c(-c3ccc(C)cc3)nc3ccc(Br)cn23)cc1 | -16 | 22* | 7 | 8 | 0
CCOC(=O)c1ccc(NC(=O)c2nc[nH]c2C(=O)NCCNC(=O)c2[nH]cnc2C(=O)Nc2ccc(C(=O)OCC)cc2)cc1 | 1 | 2 | -2 | -25 | -2
CC(C)C[C@H]1COc2cccc(F)c2S(=O)(=O)N1Cc1cn(CC2CCCCC2)nn1 | x | 1 | -1 | 0 | 5
C#CCN(C[C@@H]1[C@@H](OC(=O)NCc2ccc(OC)c(OC)c2)[C@@H](OC(=O)NCc2ccc(OC)c(OC)c2)CN(C(=O)OC(C)C)N1C(=O)OC(C)C)S(=O)(=O)c1ccc(C)cc1 | 0 | -4 | 52* | -1 | -1
CCOc1ccc(NC(=S)C(C#N)=C2N(C)c3ccccc3N2C)cc1 | 2 | 22* | -6 | 0 | 1
O=C(NNc1ccccc1Br)C(=O)n1ccc2ccccc21 | 2 | 66* | 0 | -22 | -3
COc1ccc(S(=O)(=O)N/N=C(/C)c2ccncc2)cc1 | 2 | 27* | 1 | 7 | 2
CCOC(=O)[C@]12CCCC3=C1N(CCC3)C(=O)[C@@H](CC(=O)N1CCC(c3ccccc3)CC1)C2 | x | 1 | -2 | -6 | -1
O=C(NCc1ccc(Cl)cc1)C1CCCN(c2ncccn2)C1 (configuration not stated) | x | 4 | -1 | 3 | -2
O=C(COC(=O)c1ccccc1F)Nc1cccnc1Cl | 0 | 25* | 1 | 0 | -4
COc1ccc(N=C(N)NC(=O)OCc2ccccc2)cc1 | x | 1 | -2 | -2 | 4
COc1ccc2c(c1)CC/C(=C/c1ccncc1)C2=O | 1 | x | x | x | x
O=C1CCCC/C1=C/Nc1cccc(C(F)(F)F)c1 | 4 | 24* | 2 | 3 | 7
CCCC1CCC2(CCCN2CCOC(=S)Nc2cccc(Cl)c2)CC1 (configuration not stated) | x | -3 | 3 | -3 | 3
CCc1ccc(C(=O)Nn2cnc3ccccc3c2=O)cc1 | 4 | -2 | 1 | 14 | -5
Cc1cc(C(=O)COC(=O)c2ccc[nH]c2=O)c(C)n1-c1ccccc1F | -1 | 0 | -3 | -11 | 4
CCOC(=O)CC[C@@H]1CC[C@]2(CCCN(S(=O)(=O)C3CCCCC3)C2)O1 | x | 2 | 3 | 2 | -2
C=CC[C@@H]1NN2C(=O)[C@@H](C)[C@@H]3c4ccccc4C=NN3[C@@H]2c2ccccc21 | x | 1 | 0 | 14 | 0
CCOc1ccc(-n2c(COc3ccccc3)nnc2SCC(=O)Nc2ccc(OCc3ccccc3)cc2)cc1 | x | 3 | 4 | -7 | 2
COc1cccc(C=NNC(=O)CSc2nc3ccccc3[nH]2)c1O | x | 4 | -7 | -17 | -4
NS(=O)(=O)c1cccnc1Nc1c(Cl)cccc1Cl | 1 | 21* | -2 | 9 | 1
SMILES | Rin1-Abl PPI inh | UHRF1 MBD2 ctr | LEDGF integ inh | TDP2 absorb | MBD2 DNA inh
COc1ccccc1-c1cnc(C(O)c2cc(Cl)cc(Cl)c2)[nH]1 (configuration not stated) | 2 | 22* | 5 | -1 | 5
CC(C)CNC1CS(=O)(=O)CC1O (configuration not stated) | 0 | 22* | 1 | -1 | -1
Cc1ccc(S(=O)(=O)NCc2ccccc2)cc1C(=O)N(C)CC(=O)Nc1ccccc1Br | 2 | 22* | -5 | -15 | 1
OC(COC(c1ccccc1)c1ccccc1)CN1CCN(c2ccccn2)CC1 (configuration not stated) | 6 | 23* | 1 | -1 | 8
Cn1c(N)c(C(=O)CCc2ccccc2)c(=O)n(C)c1=O | x | 1 | 4 | -1 | 2
CCOC(=O)c1ccc(NC(=O)CSc2nnc(-c3cccc(C)c3)n2C)cc1 | x | 0 | -3 | 5 | 4
O=c1cc(CN2CCOCC2)c2cc(Cl)c(O)cc2o1 | 0 | 40* | 2 | -5 | 12
Cc1oc(CC(C)C)cc1C(N)=O | 0 | 26* | 4 | -4 | 5

Assay outcomes deposited in PubChem BioAssay by The Scripps Research Institute Molecular Screening Center.
